Data set [1] is described as follows: Apical to basolateral fluxes across Caco-2 cell monolayers at 37 degree celsius was studied. It is filed as ADME, organism-based. To be noted: human, read-out: Permeability. The essentials: (§1)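 Caco-2 monolayers (passage 46-48) grown on collagen-coated polycarbonate Transwell filters, 21-25 days after seeding at 80 000 cells/cm2; TEER checked the day before. Transport run in HBSS with 25 mM Hepes, pH 7.4, at 37 °C with stirring. Receiver sampled at intervals up to 4 h, radioactivity counted by scintillation. Papp = dQ/dt·1/(AC0), computed separately for bisphosphonate and Pro-Phe parts; mean ± SD.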
(In general: Caco-2 cells form a polarised layer with tight junctions and transporters.)

Data set [2] can be described thus: (§2) Basolateral to apical fluxes across Caco-2 cell monolayers at 37 degree celsius was studied. Type of data set: ADME, organism-based. To be noted: human, read-out: Permeability. The method, boiled down:
as §1

The species entered for another data set is Homo sapiens. The data set is described as §2. It is filed as ADME, organism-based. The essentials:
as §1

Data set [3] is described as follows: Bioavailability by the ratios of 14C p.o. /14C i.v. accumulated in bone at 24 hr (dose 10 mg/kg p.o.). It is filed as ADME, organism-based, Bone element. Conditions: eutheria, in vivo, po. The essentials: (§3)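 Male Sabra rats, housed in metabolic cages, fasted overnight, dosed by stomach tube at 10 mg/kg bisphosphonate equivalent (n = 6). A 1 mg/kg iv jugular-cannula group served as reference. 14C in tibia or urine measured at 24 h by sample-oxidizer combustion and scintillation counting. F = (amount po × Div)/(amount iv × Dpo) × 100.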

Data set [4] can be described thus: Bioavailability by the ratios of 14C p.o. /14C i.v. accumulated in urine at 24 hr (dose 10 mg/kg p.o.). It is filed as ADME, organism-based. To be noted: eutheria, in vivo, po. The essentials:
as §3

The nature of data set [5]: Inhibition of HAP dissolution was determined […] at 0.24 mM concentration *: p<0.05. To be noted: 240 µM. The method, boiled down: (§4)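 Hydroxyapatite tablets (300 mg, 10 mm), wax-coated so that one face is exposed, were stirred overnight at 37 °C in drug solution (240 or 48 µM in Tris, pH 7.4). They were then moved to acetate buffer, pH 5, at 37 °C. Dissolved calcium was read by atomic absorption at timed points, with the medium replenished after each sample.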

The nature of data set [6]: (§5) Inhibition of HAP dissolution was determined […] at 0.048 mM concentration *: p<0.05. Conditions: 48 µM. The method, boiled down:
as §4

Data set [7] in a line: Inhibition of HAP formation, by the compound (0.1 mM) absorbed, was obtained in vitro studies.*: p<0.05. Conditions: 100 µM. The method, boiled down:
(§6)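 HAP precipitation was run with calcium 3.87 mM and phosphate 2.32 mM (Ca/PO4 1.67) in 0.05 M Tris, pH 7.4. Compound (0.1 or 1 mM) was dissolved in the phosphate solution. After 24 h incubation, filtrate calcium was measured by atomic absorption spectroscopy.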

Data set [8] in a line: Inhibition of HAP formation, by the compound (1.0 mM) absorbed, was obtained in vitro studies.*: p<0.05. To be noted: 1000 µM. The essentials:
as §6

Data set [9] is described as follows: Inhibition of HAP dissolution was determined in […] at 0.24 mM concentration *: p<0.05. Set-up: scale not given: the % may be the effect or the level left. To be noted: 240 µM. The method, boiled down:
as §4

The nature of data set [10]: as §5. Further details: scale not given: the % may be the effect or the level left. To be noted: 48 µM. The method, boiled down:
as §4

For orientation: Inhibition means the change of the read-out against control, counted positive when it falls.

The structures appear in SMILES notation. Residues, ends and D or L forms follow the SMILES beside them.

For `O=C(O)[C@H](Cc1ccccc1)NC(=O)[C@@H]1CCCN1` (H-Pro-Phe-OH), in [1], the Papp A→B is 2.29 ×10⁻⁶ cm/s. In data set [2], the Papp B→A was determined as 1.14 ×10⁻⁶ cm/s.

On to `O=C(N[C@@H](Cc1ccccc1)C(=O)NCCC(O)(P(=O)(O)O)P(=O)(O)O)[C@@H]1CCCN1` (stereo in doubt; form 1), for which the Papp A→B in data set [1] stood at 0.5 ×10⁻⁶ cm/s. The same compound returned a Permeability in the data set filed under Homo sapiens of 0.41 ×10⁻⁶ cm/s.

Turning to `O=C(N[C@@H](Cc1ccccc1)C(=O)NCCCC(O)(P(=O)(O)O)P(=O)(O)O)[C@@H]1CCCN1` (stereo in doubt; form 1), in data set [1], the Papp A→B turned out to be 0.23 ×10⁻⁶ cm/s. The Bioavailability in data set [3] stood at 1.74%; in data set [4] it was 3.1%. The Permeability in the data set filed under Homo sapiens is 0.16 ×10⁻⁶ cm/s.

Turning to `O=C(N[C@@H](Cc1ccccc1)C(=O)NCCC(O)(P(=O)(O)O)P(=O)(O)O)[C@@H]1CCCN1` (stereo in doubt; form 2), the Papp A→B in [1] is 0.11 ×10⁻⁶ cm/s. Besides, the Inhibition in [5] amounted to 59.1%; in data set [6] it was 79.4%. Moreover, the Bioavailability in data set [3] was determined as 1.65%; in data set [4], 3.17%. The compound also returned a Permeability in the data set filed under Homo sapiens of 0.09 ×10⁻⁶ cm/s. Further, the Initial concentration came out at 83.8% in data set [7] and 40.5% in [8].

`O=C(N[C@@H](Cc1ccccc1)C(=O)NCCCC(O)(P(=O)(O)O)P(=O)(O)O)[C@@H]1CCCN1` (stereo in doubt; form 2): the Papp A→B in [1] is 1.03 ×10⁻⁶ cm/s. Moreover, the Permeability in the data set listed under Homo sapiens was found to be 0.55 ×10⁻⁶ cm/s.

Regarding `OC[C@@H](O)[C@@H](O)[C@H](O)[C@H](O)CO` [MANNITOL], in data set [1], the Papp A→B is 0.26 ×10⁻⁶ cm/s. Besides, the Papp B→A in data set [2] amounted to 0.22 ×10⁻⁶ cm/s.

In the case of `NCCC(O)(P(=O)(O)O)P(=O)(O)O` [PAMIDRONIC ACID], the Papp A→B in data set [1] was 0.05 ×10⁻⁶ cm/s. Moreover, the Control in data set [9] stood at 55.7%; in data set [10], 79.4%. Besides, the Bioavailability is reported as 0.44% in [3] and 1.74% in [4]. The Papp B→A in [2] came out at 0.04 ×10⁻⁶ cm/s. Besides, the results for the Initial concentration in [7] and in [8] were 63.8% and 46.9%, respectively.

These data come from ChEMBL document CHEMBL1133674, “A peptide prodrug approach for improving bisphosphonate oral absorption” (J Med Chem, 2000).
